One assay concerns the target Mu-type opioid receptor (Homo sapiens, UniProt P35372). The experiment in a line: Binding affinity towards human mu-opioid receptors in CHO (Chinese hamster ovary) cell lines. Format: cell-based. The method in brief:
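CHO cells stably expressing hMOR grown in serum-free suspension culture; membranes made by hypotonic lysis in 10 mM potassium phosphate pH 7.2 with 3 mM MgCl2. Binding run in triplicate at 10 µg/mL protein with 0.4-0.5 nM radioligand for 60 min at 30 °C. Nonspecific binding defined with 10 µM naloxone; filtration and scintillation counting. Duplicate concentration-response curves, n = 3-5 for potent compounds.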

For assay [1], the target named is T1, Neuromedin-K receptor (Homo sapiens, UniProt P29371).
T1 sequence (P29371 whole entry): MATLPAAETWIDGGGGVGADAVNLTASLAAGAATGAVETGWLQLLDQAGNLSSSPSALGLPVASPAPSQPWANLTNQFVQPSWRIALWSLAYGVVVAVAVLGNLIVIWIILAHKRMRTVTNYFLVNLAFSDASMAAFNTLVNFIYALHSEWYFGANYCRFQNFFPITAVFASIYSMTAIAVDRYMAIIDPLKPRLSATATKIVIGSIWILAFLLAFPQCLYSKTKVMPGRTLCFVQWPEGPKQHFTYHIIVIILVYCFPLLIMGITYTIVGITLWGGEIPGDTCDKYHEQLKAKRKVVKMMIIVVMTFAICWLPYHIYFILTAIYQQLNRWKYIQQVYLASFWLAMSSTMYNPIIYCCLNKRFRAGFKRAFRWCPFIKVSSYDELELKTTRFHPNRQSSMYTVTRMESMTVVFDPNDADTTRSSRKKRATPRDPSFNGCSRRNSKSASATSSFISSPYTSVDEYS
The experiment in a line: Displacement of [125 I]-[MePhe]-NKB binding to hNK-3-CHO (Chinese hamster ovary) membranes. The procedure, abridged:
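hNK-3-CHO crude membranes (~15 µg protein) were incubated with 0.15 nM [125I]-[MePhe7]-NKB in 50 mM Tris pH 7.4, 4 mM MnCl2, 1 µM phosphoramidon, 0.1% ovalbumin for 90 min at 25 °C. Filtered through BSA-presoaked GF/C, then scintillation counted. Nonspecific binding defined with 0.5 µM cold [MePhe7]-NKB. Ki from IC50 by Cheng-Prusoff; duplicates, n = 3-5.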

Assay [2] in a line: Selectivity ratio (hNK-2/hNK-3) of the compound.
Assay [3] addresses T2, Substance-K receptor (Homo sapiens, UniProt P21452).
T2 sequence (P21452 whole entry): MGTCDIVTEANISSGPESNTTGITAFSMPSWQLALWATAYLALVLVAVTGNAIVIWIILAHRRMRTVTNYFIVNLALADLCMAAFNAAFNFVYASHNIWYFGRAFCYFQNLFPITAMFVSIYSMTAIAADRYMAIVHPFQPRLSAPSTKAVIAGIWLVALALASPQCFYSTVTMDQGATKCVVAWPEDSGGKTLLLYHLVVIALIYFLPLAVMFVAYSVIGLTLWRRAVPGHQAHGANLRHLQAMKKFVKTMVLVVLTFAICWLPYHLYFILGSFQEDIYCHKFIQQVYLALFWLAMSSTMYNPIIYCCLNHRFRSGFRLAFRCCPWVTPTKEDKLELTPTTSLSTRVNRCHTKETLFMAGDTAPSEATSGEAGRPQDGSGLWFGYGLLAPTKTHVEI
In words: Displacement of [125 I]-NKA binding to tachykinin receptor 2 in CHO membranes. Format: cell membranes. The method in brief:
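hNK-2-CHO crude membranes (~10 µg protein) were incubated with 0.15 nM [125I]-NKA for 90 min at 25 °C in Tris pH 7.4 buffer containing MnCl2, phosphoramidon and ovalbumin. Filtered through GF/C soaked in 0.1% PEI. Nonspecific binding defined with 0.5 µM cold NKA. Ki from IC50 by Cheng-Prusoff; duplicate curves, n = 3-5.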

For assay [4], the target named is T2, Substance-K receptor. In words: Cellular functional antagonistic activity against NKA-induced [Ca2+] mobilization in HEK cells stably expressing the tachykinin receptor 2. The settings on record: read-out: pA2 (converted).
Assay [5] concerns the target T3, Substance-K receptor (Homo sapiens) (UniProt P21452).
T3 sequence (whole entry): T2 sequence (P21452 whole entry)
The assay is described as above. The note with it: HEK293.

The target of assay [6] is T1, Neuromedin-K receptor. The experiment in a line: (§1) Cellular functional antagonistic activity against NKB-induced [Ca2+] mobilization in HEK cells stably expressing the hNK-3 receptor. It is filed as cell-based, HEK293. The note with it: read-out: pA2 (converted).
Assay [7] has as its target T4, Neuromedin-K receptor (Homo sapiens) (UniProt P29371).
T4 sequence (whole entry): T1 sequence (P29371 whole entry)
Described as §1. Format: cell-based. The settings on record: HEK293.

Sequence of Mu-type opioid receptor (P35372 whole entry): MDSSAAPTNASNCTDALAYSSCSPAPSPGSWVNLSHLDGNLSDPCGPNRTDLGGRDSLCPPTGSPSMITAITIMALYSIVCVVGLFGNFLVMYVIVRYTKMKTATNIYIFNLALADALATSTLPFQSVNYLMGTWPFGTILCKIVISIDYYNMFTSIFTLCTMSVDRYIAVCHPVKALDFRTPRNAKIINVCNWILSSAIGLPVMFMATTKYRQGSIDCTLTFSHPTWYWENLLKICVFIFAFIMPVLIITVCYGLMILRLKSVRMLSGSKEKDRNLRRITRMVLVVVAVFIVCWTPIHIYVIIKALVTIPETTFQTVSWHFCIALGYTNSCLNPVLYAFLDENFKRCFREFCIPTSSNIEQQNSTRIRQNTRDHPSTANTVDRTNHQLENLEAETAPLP

The term Ki denotes a measure of affinity in units of concentration, obtained from inhibition or displacement. High values mean a looser hold on the target, low ones a stronger hold on the target. For the compound `CC[C@H](NC(=O)c1c(O)c(-c2ccccc2)nc2ccccc12)c1ccccc1` [TALNETANT], affinity at Mu-type opioid receptor was put at a Ki of 1860 nM.
Turning to `C[C@H](NC(=O)c1c(CN2CCC(N)CC2)c(-c2ccccc2)nc2ccccc12)C1CCCCC1`, the results for the Ki at Neuromedin-K receptor [1], on Mu-type opioid receptor and on Substance-K receptor [3] were 31.2 nM, 1780 nM and 33 nM, respectively. For the same compound, in assay [2], the Ratio amounted to 1.1.
The corresponding values for `CC(C)N1CCN(Cc2c(-c3ccccc3)nc3ccccc3c2C(=O)NC2CCCCC2)CC1` are 1250 nM, 226 nM, 4.2 nM and 0.003.
Take `C[C@H](NC(=O)c1c(CN2CCOCC2)c(-c2ccccc2)nc2ccccc12)C1CCCCC1`: the Ki on Neuromedin-K receptor [1] was 4.6 nM; at Mu-type opioid receptor, over 2500 nM; on Substance-K receptor [3] it was 6.1 nM. The Ratio in assay [2] came out at 1.3.
In the same order, the values of `CC(C)[C@H](NC(=O)c1c(CN2CCN(C(C)C)CC2)c(-c2ccccc2)nc2ccccc12)c1ccccc1` are 1.2 nM, 120 nM, 1.5 nM and 1.2.
Consider `CC[C@H](NC(=O)c1c(CN(C)C)c(-c2ccccc2)nc2ccccc12)c1ccccc1`, for which the inhibition constant Ki on Neuromedin-K receptor [1] came to 2.2 nM; on Mu-type opioid receptor, 1680 nM; on Substance-K receptor [3], 172 nM. The Ratio in assay [2] was determined as 78.
Regarding `CC(C)[C@H](NC(=O)c1c(CN(C)C)c(-c2ccccc2)nc2ccccc12)c1ccccc1`, the Ki on Mu-type opioid receptor is over 2500 nM; on Substance-K receptor [3] it was 51.6 nM. Also, the Ratio in assay [2] stood at 16.
Consider `CC[C@H](NC(=O)c1c(CN2CCN(C3CCCCC3)CC2)c(-c2ccccc2)nc2ccccc12)c1ccccc1`, for which the values for the Ki on Neuromedin-K receptor [1], on Mu-type opioid receptor and at Substance-K receptor [3] were 1.2 nM, 15.8 nM and 1.6 nM, respectively. Moreover, the Ratio in assay [2] worked out at 1.3.
Take `CCC(CC)NC(=O)c1c(CN2CCN(C(C)C)CC2)c(-c2ccccc2)nc2ccccc12`: the Ki at Neuromedin-K receptor [1] was found to be 1210 nM; on Substance-K receptor [3], 18.5 nM. The Ratio in assay [2] came out at 0.015.
The corresponding values for `CC(C)NC(=O)c1c(CN2CCN(C(C)C)CC2)c(-c2ccccc2)nc2ccccc12` are over 12000 nM, 811 nM and under 0.1.
For `C[C@H](NC(=O)c1c(CN2CCC(N3CCOCC3)CC2)c(-c2ccccc2)nc2ccccc12)C1CCCCC1`, the Ki was 0.8 nM at Neuromedin-K receptor [1], over 2500 nM on Mu-type opioid receptor and 0.8 nM at Substance-K receptor [3]. The Ratio in assay [2] turned out to be 1.
Regarding `C[C@H](NC(=O)c1c(CN2CCNCC2)c(-c2ccccc2)nc2ccccc12)C1CCCCC1`, the Ki at Neuromedin-K receptor [1] came to 3.4 nM; at Mu-type opioid receptor, 172 nM; at Substance-K receptor [3], 2.4 nM. Also, in assay [2], the Ratio turned out to be 0.7.
Consider `CC[C@H](NC(=O)c1c(CN2CCN(C(C)C)CC2)c(-c2ccccc2)nc2ccccc12)c1ccccc1`, for which the Ki at Mu-type opioid receptor was 98.6 nM. Further, the Ratio in assay [2] was determined as 3.1.
As to `CC[C@H](NC(=O)c1c(CN2CCCCC2)c(-c2ccccc2)nc2ccccc12)c1ccccc1`, the results for the inhibitory constant (Ki) at Neuromedin-K receptor [1], on Mu-type opioid receptor and at Substance-K receptor [3] were 7 nM, over 2500 nM and 276 nM, respectively. Also, in assay [2], the Ratio was 39.
As to `CC(C)N1CCN(Cc2c(-c3ccccc3)nc3ccccc3c2C(=O)N[C@@H](C)C2CCCCC2)CC1`, the inhibition constant Ki at Neuromedin-K receptor [1] is 1.9 nM; at Mu-type opioid receptor, 195 nM; at Substance-K receptor [3], 0.7 nM. In assay [2], the Ratio turned out to be 0.4.
Turning to `CC(C)C(=O)N1CCN(Cc2c(-c3ccccc3)nc3ccccc3c2C(=O)N[C@@H](C)C2CCCCC2)CC1`, the Ki is 1.4 nM on Neuromedin-K receptor [1], over 2500 nM at Mu-type opioid receptor and 1.2 nM on Substance-K receptor [3]. For the same compound, the Ratio in assay [2] turned out to be 0.9.
The corresponding values for `CC[C@H](NC(=O)c1c(CN2CCNCC2)c(-c2ccccc2)nc2ccccc12)c1ccccc1` are 4.7 nM, 203 nM, 22.2 nM and 4.7.
In the case of `C[C@H](NC(=O)c1c(CN2CCC(N3CCCCC3)CC2)c(-c2ccccc2)nc2ccccc12)C1CCCCC1`, the Kb on Substance-K receptor [4] was 10 nM; in assay [5] it was 9.9 nM; on Neuromedin-K receptor [6], 2 nM; in assay [7] it was 2.6 nM. The Ki on Neuromedin-K receptor [1] was determined as 1.7 nM; at Mu-type opioid receptor, 1320 nM; at Substance-K receptor [3], 0.6 nM. For the same compound, in assay [2], the Ratio was 0.3.
As to `CC(C)C(C)NC(=O)c1c(CN2CCN(C(C)C)CC2)c(-c2ccccc2)nc2ccccc12` (centres undefined), the inhibitory constant (Ki) was 454 nM at Neuromedin-K receptor [1] and 9.2 nM at Substance-K receptor [3]. In addition, the Ratio in assay [2] worked out at 0.02.
Regarding `C[C@H](NC(=O)c1c(CN2CCC(N3CCCCC3)CC2)c(-c2ccccc2)nc2ccccc12)C(C)(C)C`, the inhibition constant Ki at Neuromedin-K receptor [1] was 193 nM; at Mu-type opioid receptor it was at least 2000 nM; at Substance-K receptor [3], 1 nM. Besides, the Ratio in assay [2] was determined as 0.005.
Consider `CC[C@H](NC(=O)c1c(CN2CCC(N3CCCCC3)CC2)c(-c2ccccc2)nc2ccccc12)c1ccccc1`, for which the results for the Ki on Neuromedin-K receptor [1], on Mu-type opioid receptor and at Substance-K receptor [3] were 1.5 nM, 919 nM and 4.6 nM, respectively. Besides, in assay [2], the Ratio came to 3.1.
